The target of assay [1] is Somatostatin receptor type 2 (Homo sapiens, UniProt P30874). In words: Inhibition of 125I-[Leu8,D-Trp22,Tyr25]SRIF-28 binding to human somatostatin receptor type 2. In a few lines:
(§1)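 Human sst2 or sst3 receptor stably expressed in CCL39 cells. 20 µm cryostat sections of cell membrane pellets were used for autoradiographic binding. IC50 (nM) came from competitive displacement. Values are mean ± SEM when N ≥ 3; otherwise mean with single values.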

For assay [2], the target named is Somatostatin receptor type 3 (Homo sapiens, UniProt P32745). In words: Inhibition of 125I-[Leu8,D-Trp22,Tyr25]SRIF-28 binding to human somatostatin receptor type 3. In a few lines: as §1
Somatostatin receptor type 3, sequence (P32745 whole entry): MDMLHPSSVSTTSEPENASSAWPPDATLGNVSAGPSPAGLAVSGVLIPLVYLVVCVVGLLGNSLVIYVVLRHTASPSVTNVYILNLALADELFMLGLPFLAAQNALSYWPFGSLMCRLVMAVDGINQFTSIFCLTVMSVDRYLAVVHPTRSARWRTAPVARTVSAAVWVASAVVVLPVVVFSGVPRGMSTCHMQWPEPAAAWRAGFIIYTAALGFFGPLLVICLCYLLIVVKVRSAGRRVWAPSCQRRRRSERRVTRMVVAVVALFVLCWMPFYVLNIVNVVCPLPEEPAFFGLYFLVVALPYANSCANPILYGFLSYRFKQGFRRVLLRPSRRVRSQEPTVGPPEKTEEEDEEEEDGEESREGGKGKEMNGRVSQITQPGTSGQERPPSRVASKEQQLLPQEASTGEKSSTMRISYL
Assay [3] addresses Somatostatin receptor type 4 (Homo sapiens, UniProt P31391). In words: Inhibition of 125I-[Leu8,D-Trp22,Tyr25]SRIF-28 binding to human somatostatin receptor type 4.
Assay [4] deals with Somatostatin receptor type 5 (Homo sapiens, UniProt P35346). In words: Inhibition of 125I-[Leu8,D-Trp22,Tyr25]SRIF-28 binding to human somatostatin receptor type 5. The method in brief: (§2)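 Human sst1 or sst5 receptor stably expressed in CHO-K1 cells. 20 µm cryostat sections of cell membrane pellets were used for receptor autoradiography. IC50 (nM) came from competitive radioligand displacement. Values are mean ± SEM when N ≥ 3; otherwise mean with single values.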
Somatostatin receptor type 5, sequence (P35346 whole entry): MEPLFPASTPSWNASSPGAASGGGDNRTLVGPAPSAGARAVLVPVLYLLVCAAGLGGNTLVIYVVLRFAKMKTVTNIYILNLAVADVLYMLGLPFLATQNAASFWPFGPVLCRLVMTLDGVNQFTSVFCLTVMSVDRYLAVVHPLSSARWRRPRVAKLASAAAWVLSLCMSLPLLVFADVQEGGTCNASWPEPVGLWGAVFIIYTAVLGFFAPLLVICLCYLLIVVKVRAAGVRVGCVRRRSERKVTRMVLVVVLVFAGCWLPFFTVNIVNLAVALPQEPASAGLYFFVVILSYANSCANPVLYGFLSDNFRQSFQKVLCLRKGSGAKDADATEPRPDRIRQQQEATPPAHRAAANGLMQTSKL

Assay [5] has as its target Somatostatin receptor type 1 (Homo sapiens, UniProt P30872). In words: Inhibition of 125I-[Leu8,D-Trp22,Tyr25]SRIF-28 binding to human somatostatin receptor type 1. The method in brief:
as §2

For assay [6], the species on record is Rattus norvegicus. The assay is described as follows: Relative potency of compound to inhibit insulin secretion […]. In kind it is functional.
Assay [7] is filed under the species Rattus norvegicus. In words: Relative potency of compound to inhibit growth hormone secretion in rat anterior pituitary cells. Format: functional, Pituitary gland cell.
The species named for assay [8] is Rattus norvegicus. The assay is described as follows: Relative potency of compound to inhibit glucagon secretion […]. In kind it is functional.

Somatostatin receptor type 2, sequence (P30874 whole entry): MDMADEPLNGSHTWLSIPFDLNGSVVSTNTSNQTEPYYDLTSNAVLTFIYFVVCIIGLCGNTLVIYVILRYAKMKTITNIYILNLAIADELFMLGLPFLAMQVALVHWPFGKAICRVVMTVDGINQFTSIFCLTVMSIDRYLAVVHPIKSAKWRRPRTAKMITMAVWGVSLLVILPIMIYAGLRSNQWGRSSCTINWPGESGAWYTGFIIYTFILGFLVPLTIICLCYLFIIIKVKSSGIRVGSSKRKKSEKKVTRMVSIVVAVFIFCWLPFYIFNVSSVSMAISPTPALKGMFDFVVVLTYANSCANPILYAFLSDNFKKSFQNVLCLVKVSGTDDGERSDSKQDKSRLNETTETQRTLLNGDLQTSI
Somatostatin receptor type 1, sequence (P30872 whole entry): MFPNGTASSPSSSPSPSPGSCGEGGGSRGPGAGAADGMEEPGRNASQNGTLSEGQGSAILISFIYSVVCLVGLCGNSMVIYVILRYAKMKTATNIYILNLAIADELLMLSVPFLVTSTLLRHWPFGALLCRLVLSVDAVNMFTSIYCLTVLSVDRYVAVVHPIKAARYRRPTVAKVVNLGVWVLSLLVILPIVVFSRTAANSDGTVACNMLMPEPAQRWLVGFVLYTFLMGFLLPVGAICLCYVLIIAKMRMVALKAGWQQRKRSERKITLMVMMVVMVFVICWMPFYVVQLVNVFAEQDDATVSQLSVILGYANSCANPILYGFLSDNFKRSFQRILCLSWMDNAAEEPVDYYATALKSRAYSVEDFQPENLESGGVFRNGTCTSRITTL
Somatostatin receptor type 4, sequence (P31391 whole entry): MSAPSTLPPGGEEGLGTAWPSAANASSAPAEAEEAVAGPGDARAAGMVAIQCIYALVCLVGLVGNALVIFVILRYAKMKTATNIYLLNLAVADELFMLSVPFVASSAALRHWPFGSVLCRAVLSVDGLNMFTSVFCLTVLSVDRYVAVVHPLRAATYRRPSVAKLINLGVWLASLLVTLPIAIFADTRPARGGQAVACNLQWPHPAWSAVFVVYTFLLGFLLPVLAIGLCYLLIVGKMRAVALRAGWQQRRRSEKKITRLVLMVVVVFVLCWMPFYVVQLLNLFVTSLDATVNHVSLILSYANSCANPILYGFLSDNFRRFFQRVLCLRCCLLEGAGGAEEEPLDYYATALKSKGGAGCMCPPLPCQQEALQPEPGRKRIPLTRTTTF

Usually IC50 stands for the midpoint of a concentration-inhibition curve. Read a low IC50 as higher potency. Consider `CC(C)NCc1ccc(C[C@@H]2NC(=O)[C@@H](Cc3c[nH]c4ccccc34)NC(=O)[C@H]3CCC(=O)NCC[C@H](NC(=O)[C@H]([C@@H](C)O)NC2=O)C(=O)N[C@@H]([C@@H](C)O)C(=O)N[C@@H](CO)C(=O)N[C@H](C(=O)O)CSSC[C@H](NC(=O)[C@@H](N)Cc2ccc(O)cc2)C(=O)N[C@@H](CCCCN)C(=O)N[C@@H](Cc2ccccc2)C(=O)N3)cc1`, for which the IC50 in assay [1], in assay [2], in assay [3], in assay [4] and in assay [5] was greater than 1000 nM each time.
Consider `CC(C)NCc1ccc(C[C@@H]2NC(=O)[C@@H](Cc3c[nH]c4ccccc34)NC(=O)[C@@H]3CCC(=O)NCCCC[C@H](NC(=O)[C@H]([C@@H](C)O)NC2=O)C(=O)N[C@@H]([C@@H](C)O)C(=O)N[C@@H](CO)C(=O)N[C@H](C(=O)O)CSSC[C@H](NC(=O)[C@@H](N)Cc2ccc(O)cc2)C(=O)N[C@@H](CCCCN)C(=O)N[C@@H](Cc2ccccc2)C(=O)N3)cc1`, for which the half-maximal inhibitory concentration (IC50) in assay [1], in assay [2], in assay [3], in assay [4] and in assay [5] was greater than 1000 nM throughout.
For `CC(C)NCc1ccc(C[C@@H]2NC(=O)[C@@H](Cc3c[nH]c4ccccc34)NC(=O)[C@@H]3CC(=O)NC[C@H](NC(=O)[C@H](Cc4ccccc4)NC(=O)[C@H]([C@@H](C)O)NC2=O)C(=O)N[C@@H](CO)C(=O)N[C@H](C(=O)O)CSSC[C@H](NC(=O)[C@@H](N)Cc2ccc(O)cc2)C(=O)N[C@@H](CCCCN)C(=O)N[C@@H](Cc2ccccc2)C(=O)N3)cc1`, the IC50 in assay [1], in assay [2], in assay [3], in assay [4] and in assay [5] was greater than 1000 nM in each case.
As for `CC(C)NCc1ccc(C[C@@H]2NC(=O)[C@@H](Cc3c[nH]c4ccccc34)NC(=O)[C@H]3CCC(=O)NCC[C@@H](NC(=O)[C@H]([C@@H](C)O)NC2=O)C(=O)N[C@@H]([C@@H](C)O)C(=O)N[C@@H](CO)C(=O)N[C@H](C(=O)O)CSSC[C@H](NC(=O)[C@@H](N)Cc2ccc(O)cc2)C(=O)N[C@@H](CCCCN)C(=O)N[C@@H](Cc2ccccc2)C(=O)N3)cc1`, the IC50 in assay [1], in assay [2], in assay [3], in assay [4] and in assay [5] was greater than 1000 nM each time.
Turning to `CC(C)NCc1ccc(C[C@@H]2NC(=O)[C@@H](Cc3c[nH]c4ccccc34)NC(=O)[C@@H]3CCC(=O)NCC(=O)NCC[C@H](NC(=O)[C@H](Cc4ccccc4)NC(=O)[C@H]([C@@H](C)O)NC2=O)C(=O)N[C@@H](CO)C(=O)N[C@H](C(=O)O)CSSC[C@H](NC(=O)[C@@H](N)Cc2ccc(O)cc2)C(=O)N[C@@H](CCCCN)C(=O)N[C@@H](Cc2ccccc2)C(=O)N3)cc1`, the IC50 in assay [1], in assay [2], in assay [3], in assay [4] and in assay [5] was greater than 1000 nM each time.
Turning to `CC(C)NCc1ccc(C[C@@H]2NC(=O)[C@@H](Cc3c[nH]c4ccccc34)NC(=O)[C@@H]3CCC(=O)NCC[C@H](NC(=O)[C@H](Cc4ccccc4)NC(=O)[C@H]([C@@H](C)O)NC2=O)C(=O)N[C@@H](CO)C(=O)N[C@H](C(=O)O)CSSC[C@H](NC(=O)[C@@H](N)Cc2ccc(O)cc2)C(=O)N[C@@H](CCCCN)C(=O)N[C@@H](Cc2ccccc2)C(=O)N3)cc1`, the IC50 in assay [1] was greater than 1000 nM; in assay [2], greater than 1000 nM; in assay [3], greater than 1000 nM; in assay [4], greater than 1000 nM; in assay [5], 241 nM.
For `CC(C)NCc1ccc(C[C@@H]2NC(=O)[C@@H](Cc3c[nH]c4ccccc34)NC(=O)[C@@H]3CCC(=O)NCCCCC[C@H](NC(=O)[C@H](Cc4ccccc4)NC(=O)[C@H]([C@@H](C)O)NC2=O)C(=O)N[C@@H](CO)C(=O)N[C@H](C(=O)O)CSSC[C@H](NC(=O)[C@@H](N)Cc2ccc(O)cc2)C(=O)N[C@@H](CCCCN)C(=O)N[C@@H](Cc2ccccc2)C(=O)N3)cc1`, the IC50 in assay [1] is greater than 1000 nM; in assay [2], greater than 1000 nM; in assay [3], greater than 1000 nM; in assay [4], greater than 1000 nM; in assay [5] it was 94 nM.
For `C[C@@H](O)[C@@H]1NC(=O)[C@H](Cc2ccccc2)NC(=O)[C@H]([C@@H](C)O)NC(=O)[C@H](CCCCN)NC(=O)[C@@H](Cc2c[nH]c3ccccc23)NC(=O)[C@H](Cc2ccccc2)NC(=O)[C@H](Cc2ccccc2)NC(=O)[C@H](CC(N)=O)NC(=O)[C@@H](N)CSSC[C@@H](C(=O)O)NC1=O`, the Relative potency in the assay listed under Rattus norvegicus [6] came to 75; in the assay listed under Rattus norvegicus [7], 8.
Take `CC(C)NCc1ccc(C[C@@H]2NC(=O)[C@@H](Cc3c[nH]c4ccccc34)NC(=O)[C@@H]3CCC(=O)NCCCCCC[C@H](NC(=O)[C@H](Cc4ccccc4)NC(=O)[C@H]([C@@H](C)O)NC2=O)C(=O)N[C@@H](CO)C(=O)N[C@H](C(=O)O)CSSC[C@H](NC(=O)[C@@H](N)Cc2ccc(O)cc2)C(=O)N[C@@H](CCCCN)C(=O)N[C@@H](Cc2ccccc2)C(=O)N3)cc1`: the IC50 is greater than 1000 nM in assay [1]; greater than 1000 nM in assay [2]; greater than 1000 nM in assay [3]; greater than 1000 nM in assay [4]; 16 nM in assay [5].
For the compound `CC(C)NCc1ccc(C[C@@H]2NC(=O)[C@@H](Cc3c[nH]c4ccccc34)NC(=O)[C@@H]3CCC(=O)NCCCC[C@H](NC(=O)[C@H](Cc4ccccc4)NC(=O)[C@H]([C@@H](C)O)NC2=O)C(=O)N[C@@H](CO)C(=O)N[C@H](C(=O)O)CSSC[C@H](NC(=O)[C@@H](N)Cc2ccc(O)cc2)C(=O)N[C@@H](CCCCN)C(=O)N[C@@H](Cc2ccccc2)C(=O)N3)cc1`, the 50% inhibitory concentration (IC50) is greater than 1000 nM in assay [1]; greater than 1000 nM in assay [2]; greater than 1000 nM in assay [3]; greater than 1000 nM in assay [4]; 53 nM in assay [5].
On to `CC(C)NCc1ccc(C[C@@H]2NC(=O)[C@@H](Cc3c[nH]c4ccccc34)NC(=O)[C@@H]3CCC(=O)NCCCCC[C@@H](NC(=O)[C@H](Cc4ccccc4)NC(=O)[C@H]([C@@H](C)O)NC2=O)C(=O)N[C@@H](CO)C(=O)N[C@H](C(=O)O)CSSC[C@H](NC(=O)[C@@H](N)Cc2ccc(O)cc2)C(=O)N[C@@H](CCCCN)C(=O)N[C@@H](Cc2ccccc2)C(=O)N3)cc1`, for which the IC50 in assay [1] is greater than 1000 nM; in assay [2] it was greater than 1000 nM; in assay [3] it was 99 nM; in assay [4] it was greater than 1000 nM; in assay [5], 782 nM.
Consider `C[C@@H](O)[C@@H]1NC(=O)[C@H](Cc2ccccc2)NC(=O)[C@H]([C@@H](C)O)NC(=O)[C@H](CCCCN)NC(=O)[C@@H](Cc2c[nH]c3ccccc23)NC(=O)[C@H](Cc2ccccc2)NC(=O)[C@H](Cc2ccccc2)NC(=O)[C@@H](N)CSSC[C@@H](C(=O)O)NC(=O)[C@H](CO)NC1=O`, for which the Relative potency in the assay listed under Rattus norvegicus [6] is reported as 700; in the assay filed under Rattus norvegicus [8] it was less than 1; in the assay listed under Rattus norvegicus [7], 110.
Turning to `CC(C)NCc1ccc(C[C@@H]2NC(=O)[C@@H](Cc3c[nH]c4ccccc34)NC(=O)[C@@H]3CC(=O)NCCC[C@H](NC(=O)[C@H](Cc4ccccc4)NC(=O)[C@H]([C@@H](C)O)NC2=O)C(=O)N[C@@H](CO)C(=O)N[C@H](C(=O)O)CSSC[C@H](NC(=O)[C@@H](N)Cc2ccc(O)cc2)C(=O)N[C@@H](CCCCN)C(=O)N[C@@H](Cc2ccccc2)C(=O)N3)cc1`, the IC50 in assay [1], in assay [2], in assay [3], in assay [4] and in assay [5] was greater than 1000 nM throughout.
For `CC(C)NCc1ccc(C[C@@H]2NC(=O)[C@@H](Cc3c[nH]c4ccccc34)NC(=O)[C@@H]3CCC(=O)NCC[C@H](NC(=O)[C@H]([C@@H](C)O)NC2=O)C(=O)N[C@@H]([C@@H](C)O)C(=O)N[C@@H](CO)C(=O)N[C@H](C(=O)O)CSSC[C@H](NC(=O)[C@@H](N)Cc2ccc(O)cc2)C(=O)N[C@@H](CCCCN)C(=O)N[C@@H](Cc2ccccc2)C(=O)N3)cc1`, the IC50 in assay [1], in assay [2], in assay [3], in assay [4] and in assay [5] was greater than 1000 nM in each case.
Regarding `CC(C)NCc1ccc(C[C@@H]2NC(=O)[C@@H](Cc3c[nH]c4ccccc34)NC(=O)[C@@H]3CCC(=O)NCCC[C@H](NC(=O)[C@H](Cc4ccccc4)NC(=O)[C@H]([C@@H](C)O)NC2=O)C(=O)N[C@@H](CO)C(=O)N[C@H](C(=O)O)CSSC[C@H](NC(=O)[C@@H](N)Cc2ccc(O)cc2)C(=O)N[C@@H](CCCCN)C(=O)N[C@@H](Cc2ccccc2)C(=O)N3)cc1`, the IC50 was greater than 1000 nM in assay [1]; greater than 1000 nM in assay [2]; greater than 1000 nM in assay [3]; greater than 1000 nM in assay [4]; 554 nM in assay [5].
In the case of `CC(C)NCc1ccc(C[C@@H]2NC(=O)[C@@H](Cc3c[nH]c4ccccc34)NC(=O)[C@@H]3CCC(=O)NCCCCCC[C@@H](NC(=O)[C@H](Cc4ccccc4)NC(=O)[C@H]([C@@H](C)O)NC2=O)C(=O)N[C@@H](CO)C(=O)N[C@H](C(=O)O)CSSC[C@H](NC(=O)[C@@H](N)Cc2ccc(O)cc2)C(=O)N[C@@H](CCCCN)C(=O)N[C@@H](Cc2ccccc2)C(=O)N3)cc1`, the IC50 is greater than 1000 nM in assay [1]; 772 nM in assay [2]; greater than 1000 nM in assay [3]; greater than 1000 nM in assay [4]; 204 nM in assay [5].
